Sampled rows, rich in hits. Any-hit rate of the full collection: about 12%.
Cl transport mod: modulates chloride dependent transport by human KCC2; Q9H2X9; KCC2 cells, thallium flux FluoZin-2 fluorescence; B-score of Tl+ flux slope (higher = more flux/activation; lower = inhibition) at 10 µM; 2.2% of 190,000 active;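 active means thallium flux slope and its plate-corrected score both differing from the plate sample mean at a set confidence after two filtering rounds, in either direction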;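 further: slope of fluorescence scaled to starting intensity during 10 to 20 s after thallium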
ROMK mod: human ROMK K+ channel modulation, primary screen | P48048 | Tet-inducible ROMK, thallium flux fluorescence; actives lie on both sides | B-score at 10 µM | 2% of 130,000 active;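 active means signal ratio slope over the read window, or its plate-corrected B-score, at least 3 SD from the plate mean, either direction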;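 further: B-score of the F/F0 ratio slope over 7 to 12 s after thallium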
Target sequence (P48048 whole entry, looked up): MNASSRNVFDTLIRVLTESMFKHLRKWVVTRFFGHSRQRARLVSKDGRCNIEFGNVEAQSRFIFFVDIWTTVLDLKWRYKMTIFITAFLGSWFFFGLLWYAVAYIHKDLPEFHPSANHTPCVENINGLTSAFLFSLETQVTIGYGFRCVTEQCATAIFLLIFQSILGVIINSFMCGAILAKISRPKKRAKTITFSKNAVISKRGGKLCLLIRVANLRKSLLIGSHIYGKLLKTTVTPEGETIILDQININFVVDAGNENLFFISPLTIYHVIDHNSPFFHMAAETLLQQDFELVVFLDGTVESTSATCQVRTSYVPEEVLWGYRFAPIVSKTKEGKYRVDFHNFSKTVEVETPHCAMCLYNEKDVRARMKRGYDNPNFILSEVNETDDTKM
Diaph inh CS: inhibits diaphorase or chemically oxidizes, flagging diaphorase assay artifacts. diaphorase resazurin-to-resorufin fluorescence, NADH, 16 min; bacterial (C. kluyveri) enzyme, not human. inhibition, % at 20 µM. 0.69% of 190,000 active. AID 1217;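 active means primary screen inhibition at 20 µM above a set limit, cut at about 50% in these data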
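controls = No-NADH positive control and DMSO neutral control | system = Clostridium kluyveri diaphorase enzyme | timing = reaction incubation of 16 min at room temperature | signal = resorufin fluorescence 544/590 nm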
Diaph act CS: counter-screen for diaphorase-based assays: diaphorase activators and chemical reducers; 0.005% of 190,000 active; Diaphorase/resazurin coupled assay, resorufin fluorescence, 16 min; stronger effect = higher value; 1 = vehicle wells, 0 = NADH-free wells; activation factor at 20 µM;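 active means diaphorase activity raised at least twofold by the compound at 20 µM; inactive means activation factor below 2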
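Assay system: bacterial diaphorase enzyme (C. kluyveri) / Input: enzyme 0.07 U/mL final / Medium: 50 mM HEPES pH 7.4 with 4.542 mM MgCl2, 0.005% Tween 20 / Doses: single compound dose of 20 µM, 1% DMSO final / Incubation: 16 min enzyme reaction, ambient temperature / Signal: fluorescence, excitation 544 nm and emission 590 nm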
WT yeast gro inh: growth inhibition of WT yeast, mitochondrial fusion screen; mitochondrial fusion phenotypic screen, WT strain; 2.1% of 190,000 active; inhibition, % at 10 µM; in the data active means inhibition above about 58%; tested in S. cerevisiae
Lmaj promast: reduces viability of Leishmania major promastigotes | resazurin fluorescence viability | inhibition, % at 10 µM | 9% of 200,000 active | AID 1063; in the data active means inhibition above about 50%;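 further: promastigotes grown with compound for 44 hours at 28 °C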
KCC2 secondary: KCC2 (human) modulation, secondary assay; shares compounds with Cl transport mod; HEK293-KCC2, thallium flux, FluoZin2 fluorescence; stronger effect = higher value; normalised thallium flux (F/F0 slope) at 10 µM; 15% of 3,700 active; AID 1713;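 active means thallium flux slope above the same plate's solvent-only control mean plus 3 SD; inconclusive means the two replicate wells disagree; inactive means no significant difference from solvent-only control wells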
KCC2 bumet counter: thallium flux persisting under bumetanide in KCC2 cells, counter-screen secondary assay | shares compounds with Cl transport mod | HEK293-KCC2 + bumetanide/ouabain, thallium flux FluoZin2; stronger effect = higher value | normalized thallium flux at 10 µM | 49% of 3,700 active | AID 1714;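 active means thallium entry rate above the same plate's blocked-transporter control wells by more than 3 SD; inconclusive means the two repeat wells disagree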;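 further: raw slope of fluorescence over initial fluorescence between 10 and 20 s after thallium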
KCC2 sec2: confirmation of human KCC2 transport modulators; normalized thallium flux at 10 µM; 23% of 3,700 active; HEK293-KCC2, thallium flux FluoZin2 fluorescence; actives lie on both sides; F/F0 rise rate, 10–20 s post-thallium; shares compounds with Cl transport mod;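 active means thallium flux slope more than 3 SD above or below the plate's solvent-only control mean, mostly below; inconclusive means the two repeat wells disagreed; inactive means no significant shift from solvent-only controls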
HEK counter1: counter-screen for KCC2 modulators: effect in parental HEK293 cells | AID 1716 | thallium flux FluoZin2, ouabain; baseline-ratio fluorescence slope, 10–20 s after thallium | 46% of 3,700 active | shares compounds with Cl transport mod | thallium flux rate (normalised fluorescence) at 10 µM;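 active means thallium flux rate significantly above the same plate's solvent-only control wells, beyond their mean plus 3 SD; inconclusive means the two replicate wells gave conflicting results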
KCC2 retest ouab: KCC2 (human) modulation, ouabain retest | shares compounds with Cl transport mod | 48% of 3,700 active | HEK293-KCC2, thallium flux FluoZin2 fluorescence; bidirectional: low = inhibitor, high = activator | raw Tl+ flux slope (below DMSO = inhibition, above = activation) at 10 µM | AID 1717;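 active means thallium flux slope beyond 3 SD from same-plate DMSO control mean in most replicates, usually higher, sometimes lower; inconclusive means repeat tests gave conflicting results; inactive means no significant difference from controls in most replicates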;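 further: slope of initial-normalized fluorescence between seconds 10 and 20 after thallium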
HEK counter2: parental HEK flux effect, counter-screen 2 | thallium flux slope at 10 µM | AID 1718 | 33% of 3,700 active | shares compounds with Cl transport mod | HEK293 parental, thallium flux FluoZin-2 fluorescence slope;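 active means thallium flux slope above the same plate's solvent-control mean plus 3 SD in both duplicate wells; inconclusive means duplicate wells that disagreed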;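 further: run without ouabain in cells lacking the KCC2 cotransporter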
Each line names hits and unclear results; the compound was inactive in the other large screens (follow-up assays come after a bar, where shown).

N/C(=N\OC(=O)C12CC3CC(CC(C3)C1)C2)c1cccnc1	none (no result: ROMK mod)
COc1cc(NC(=O)c2ccc(COc3ccccc3Br)o2)cc(OC)c1OC	Lmaj promast 68 (no result: Cl transport mod) | KCC2 secondary inactive | KCC2 bumet counter inactive | KCC2 sec2 0.025 | HEK counter1 0.0061 | KCC2 retest ouab 0.015 | HEK counter2 inactive
CN(C=O)CP(=O)(O)CCN1CCCC1=O	none (no result: ROMK mod, Diaph inh CS, Diaph act CS, WT yeast gro inh)
CCOC(=O)c1c(C)[nH]c(C)c1C(=O)CSc1nc2ccccc2c(=O)n1-c1ccc(CC)cc1	Cl transport mod 4 | KCC2 secondary inactive | KCC2 bumet counter 0.015 | KCC2 sec2 inactive | HEK counter1 inconclusive | KCC2 retest ouab inactive | HEK counter2 inconclusive
Cn1c(C(=O)OC(C(=O)NC2CCCC2)c2cccnc2)cc2sccc21 (centres undefined)	Cl transport mod -2.7, Lmaj promast 98 (no result: ROMK mod) | KCC2 secondary inactive | KCC2 bumet counter inactive | KCC2 sec2 inactive | HEK counter1 inactive | KCC2 retest ouab 0.045 | HEK counter2 0.011
COc1cc(NC(=S)NC(=O)c2ccco2)ccc1NC(=O)C(C)C	Cl transport mod 5.2, Lmaj promast 86 | KCC2 secondary inactive | KCC2 bumet counter 0.012 | KCC2 sec2 inactive | HEK counter1 0.012 | KCC2 retest ouab inconclusive | HEK counter2 inactive
Cc1cc(Cl)ccc1Oc1ccccc1C(=O)CC#N	Cl transport mod -5.5 | KCC2 secondary inactive | KCC2 bumet counter inactive | KCC2 sec2 inconclusive | HEK counter1 inactive | KCC2 retest ouab inconclusive | HEK counter2 inactive
COC(=O)c1ccc(Cl)c(NC(=O)CN(c2ccccc2)S(=O)(=O)c2ccc(OC)cc2)c1	Cl transport mod -4.39 (no result: ROMK mod) | KCC2 secondary inactive | KCC2 bumet counter inactive | KCC2 sec2 inconclusive | HEK counter1 inactive | KCC2 retest ouab 0.019 | HEK counter2 inactive
O=C(O)CC1SC(N/N=C/c2ccc(Br)cc2)NC1=O (centres undefined)	none
CC(C)CSC1=NSC2=NC(=O)/C(=C\c3cccs3)C(=N)N12	Cl transport mod 41.7 | KCC2 secondary 0.00975 | KCC2 bumet counter 0.0895 | KCC2 sec2 0.0655 | HEK counter1 0.0665 | KCC2 retest ouab 0.0748 | HEK counter2 0.0451
O=C(NC(=S)NN1CCCCC1c1cccnc1)c1ccc(Cl)cc1Cl (centres undefined)	Cl transport mod 9.07 (no result: ROMK mod, Diaph inh CS, Diaph act CS, WT yeast gro inh, Lmaj promast) | KCC2 secondary 0.0124 | KCC2 bumet counter 0.0212 | KCC2 sec2 inactive | HEK counter1 0.0118 | KCC2 retest ouab inconclusive | HEK counter2 inconclusive
CCCc1cc(C(=O)Nc2sc3c(c2C#N)CCC3)no1	Cl transport mod 6.2 (no result: ROMK mod) | KCC2 secondary inactive | KCC2 bumet counter 0.024 | KCC2 sec2 inactive | HEK counter1 0.018 | KCC2 retest ouab inconclusive | HEK counter2 0.016
CCCN1CCN(CCCNC(=S)Nc2ccc(F)cc2)CC1	none (no result: ROMK mod)
Nc1c2c(nc3ccccc13)N(C1CCCCC1)CC2	none (no result: Cl transport mod, Lmaj promast)
CN(C)/C=C1/Sc2ccccc2C1=O	none (no result: ROMK mod)
Cc1ccccc1Cc1c(C)nc2c(C(=O)NCc3ccc4c(c3)OCO4)cnn2c1C	none (no result: ROMK mod)
Cc1c(-c2ccc(F)cc2)[n+](=O)c2c(n1[O-])CCCCC2	none
COc1ccc(NC2=NCCC2)cc1	none (no result: ROMK mod)
O=C(c1ccc(Cl)cc1)N(Cc1ccccc1F)N1C(=O)CCCC1=O	none
Cc1cc(NC(=O)CCC(=O)N(Cc2ccco2)C2(C(=O)NC3CCCCC3)CCN(C)CC2)no1	Cl transport mod -5.88 (no result: ROMK mod) | KCC2 secondary inactive | KCC2 bumet counter inactive | KCC2 sec2 inactive | HEK counter1 inactive | KCC2 retest ouab inactive | HEK counter2 inactive
Cc1ccc(S(=O)(=O)NC2=NCN(Cc3ccccc3)CN2)cc1	Cl transport mod -3.3 | KCC2 secondary inactive | KCC2 bumet counter inactive | KCC2 sec2 inactive | HEK counter1 inactive | KCC2 retest ouab inconclusive | HEK counter2 inactive
COCCN(CCOC)S(=O)(=O)c1ccc(C(=O)Nc2nnc(C)o2)cc1	none (no result: ROMK mod)
COc1cc2c(C(=O)N3CCN(c4ccccc4C)CC3)c(C)oc2cc1Br	none (no result: ROMK mod)
COc1ccccc1C(C)NC(=O)CCOc1cccc(C)c1 (centres undefined)	none
O=C(NCc1ccco1)c1ccc(Br)c(S(=O)(=O)N2CCCCC2)c1	none (no result: Cl transport mod) | KCC2 secondary inactive | KCC2 bumet counter inactive | KCC2 sec2 inconclusive | HEK counter1 inactive | KCC2 retest ouab inactive | HEK counter2 inactive
Clc1ccc2nc(N3CCCCC3)[nH]c2c1	none
O=C(NCCc1ccccc1)C1CCN(c2ncccn2)CC1	none
COc1cc(OC)cc(C(=O)NCC(=O)OCc2nc3ccccc3s2)c1	none
c1ccc(-c2noc(CN3CCCC(OCc4ccccn4)C3)n2)cc1 (centres undefined)	none
Cc1cc(=O)n2[nH]c(C)c(-c3ccccc3)c2n1	none (no result: ROMK mod)
CCCOc1ccc(C(=O)NCCO)cc1	Cl transport mod 5.94 | KCC2 secondary inactive | KCC2 bumet counter inactive | KCC2 sec2 inactive | HEK counter1 inactive | KCC2 retest ouab inactive | HEK counter2 inactive
O=C(O)c1ccc(-c2ccc(/C=C3\NC(=O)N(Cc4ccc(Cl)cc4)C3=O)o2)cc1Cl	none
O=C(NC(=S)Nc1cccc2ncccc12)c1cccs1	Cl transport mod 8.2 | KCC2 secondary inconclusive | KCC2 bumet counter 0.035 | KCC2 sec2 inactive | HEK counter1 0.016 | KCC2 retest ouab 0.025 | HEK counter2 0.018

Screens from PubChem.
